Measurements published in the RNAGym collection of RNA variant scans (doi:10.1126/science.aae0568).
This sample holds only a part of the variants without activity.

B1: tRNA (parent)
chain: GUUCCGUUGGCGUAAUGGUAACGCGUCUCCCUCCUAAGGAGAAGACUGCGGGUUCGAGUCCCGUACGGAACG

Variants of: B1
Assay: yeast fitness relative to wild type (ratio to wild type); higher = fitter; tRNA-Arg(CCU), competitive growth, 37 C, YPD
Outline: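 Amplicons of the tRNA-Arg(CCU) gene were sequenced, 100-nucleotide paired-end, from the start population and from each end population of a pooled yeast competition. The competition, in six parallel replicates, lasted 24 hours in YPD at 37°C. Fitness relative to wild type was calculated from changes in genotype frequencies. Genotypes had to have ≥ 100 starting reads, and estimates < 0.5 were set to 0.5.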

Row | Variant | yeast fitness
1 | C5G U35A C60A | ≤ 0.5
2 | C5G U35A G44C C66U G67U A70G | 0.542
3 | C5G U35A G51A | ≤ 0.5
4 | C5G U35A G63C | ≤ 0.5
5 | C5G U35C | 0.71
6 | C5G U35C A69C | 0.551
7 | C5G U35C G48C | 0.571
8 | C5G U35C G50C G56A A70U | ≤ 0.5
9 | C5G U35G A37G | 0.536
10 | C5G U35G C49A | ≤ 0.5
11 | C5G U35G C49A G56A | ≤ 0.5
12 | C5G U47A C55A | 0.637
13 | C5G U47A C62G G63A | ≤ 0.5
14 | C5G U47A G52A G68C | ≤ 0.5
15 | C5G U47A G68C | 0.565
16 | C5G U47C | 0.745
17 | C5G U47C A65C | 0.558
18 | C5G U47C C61A G68U | ≤ 0.5
19 | C5G U47C C61G | 0.519
20 | C5G U47C U59A | ≤ 0.5
21 | C5G U47G | 0.611

Row | Variant | yeast fitness
22 | C5G U53A | 0.658
23 | C5G U53C | 0.866
24 | C5G U53G A65U | 0.612
25 | C5G U54A | 0.666
26 | C5G U54C G56A | 0.729
27 | C5G U54G | 0.654
28 | C5G U59A A65G | 0.667
29 | C5G U59C | 0.852
30 | C5G U59G | 0.62
31 | C5G U59G A65G | 0.614
32 | C5G U64C | 0.978
33 | C5U | 0.987
34 | C5U A14C A15U G17A U26C A42U A45C G63C G68U | ≤ 0.5
35 | C5U A14C A21G C30G C34U G39A C55U | ≤ 0.5
36 | C5U A14C A42G A65C | ≤ 0.5
37 | C5U A14C A45C | ≤ 0.5
38 | C5U A14C C24U A36G A70U | ≤ 0.5
39 | C5U A14C C27U C33G C55G C61U | ≤ 0.5
40 | C5U A14C C29U C33A C49U C55G | ≤ 0.5
41 | C5U A14C C31A A40U C60A | ≤ 0.5
42 | C5U A14C C31G A43U C60G | ≤ 0.5

Row | Variant | yeast fitness
43 | C5U A14C C34G A37U A40U | ≤ 0.5
44 | C5U A14C C46A | 0.548
45 | C5U A14C C46G | 0.561
46 | C5U A14C G52C A65U | ≤ 0.5
47 | C5U A14C G68C | ≤ 0.5
48 | C5U A14C U35C | ≤ 0.5
49 | C5U A14G | 0.77
50 | C5U A14G A15U U28A C33G G41C G56A | ≤ 0.5
51 | C5U A14G A36G G68C | ≤ 0.5
52 | C5U A14G A43G | 0.553
53 | C5U A14G A45G A69C | ≤ 0.5
54 | C5U A14G C22A | ≤ 0.5
55 | C5U A14G C22U | ≤ 0.5
56 | C5U A14G C24U U32G A43G C66U | ≤ 0.5
57 | C5U A14G C33G A40G C60G | ≤ 0.5
58 | C5U A14G C33U G50C C55U A57G | ≤ 0.5
59 | C5U A14G C46G A65U | ≤ 0.5
60 | C5U A14G G50C C55U A57G G68A | ≤ 0.5
61 | C5U A14G G68C | 0.57
62 | C5U A14G U16A C30U | ≤ 0.5
63 | C5U A14G U26C C30U A42C C61U | ≤ 0.5

Row | Variant | yeast fitness
64 | C5U A14G U28C | 0.562
65 | C5U A14G U28C U64C | ≤ 0.5
66 | C5U A14U | 0.718
67 | C5U A14U A15C | 0.727
68 | C5U A14U A21G G68C | 0.588
69 | C5U A14U C24G | ≤ 0.5
70 | C5U A14U C27G | ≤ 0.5
71 | C5U A14U C27G G38C G63A | ≤ 0.5
72 | C5U A14U C30U G39C C60A | ≤ 0.5
73 | C5U A14U C30U G39C C60A A70C | ≤ 0.5
74 | C5U A14U C31G U59A C61U | ≤ 0.5
75 | C5U A14U C49G A65U | ≤ 0.5
76 | C5U A14U C55G A65G | 0.566
77 | C5U A14U G48A C66U | ≤ 0.5
78 | C5U A14U U19C G48A C66U | ≤ 0.5
79 | C5U A15C A21U | ≤ 0.5
80 | C5U A15C A36U A65C | ≤ 0.5
81 | C5U A15C C27U C29U A57C | ≤ 0.5
82 | C5U A15C C29U G58C | ≤ 0.5
83 | C5U A15C C34G A37G A65G | ≤ 0.5
84 | C5U A15C C34G A40U A43C C49G G50A C60U | 0.583
